Assay results published in ChEMBL document CHEMBL4038284, “Synthesis of novel quinoline-based 4,5-dihydro-1H-pyrazoles as potential anticancer, antifungal, antibacterial and antiprotozoal agents” (Eur J Med Chem, 2017).

What was measured:
Format in all cases: functional
[1] = tested on: KM12; assay: Growth inhibition of human KM12 cells incubated for 48 hrs by sulforhodamine B assay; details: KM12, 48 h
Summary of the method: (§1)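 Five-dose NCI SRB assay at 100, 10, 1.0, 0.1 and 0.01 μM for 48 h at 37 °C, 5% CO2. Medium was RPMI-1640 with 5% FBS and 2 mM glutamine. Time-zero plates were TCA-fixed at compound addition, A515 read after SRB staining. GI50 was solved from [(Ti−Tz)/(C−Tz)]×100 = 50. Values beyond the tested range are given as > or <.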

[2] = tested on: CCRF-CEM; assay: Growth inhibition of human CCRF-CEM cells incubated for 48 hrs by sulforhodamine B assay; details: for CC50: read-out: LC50 (the source's name)
Summary of the method: (§2)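 NCI 60-line screen. Cells in RPMI-1640 with 5% FBS and 2 mM L-glutamine, preincubated 24 h, then time-zero plates TCA-fixed. Compounds from DMSO stocks given at five final concentrations (100, 10, 1.0, 0.1, 0.01 µM) for 48 h at 37 °C, 5% CO2. Cells fixed with 10% TCA, SRB-stained, read at 515 nm. GI50 is the concentration giving 50% lower net protein increase versus control.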

[3] = tested on: COLO 205; assay: Growth inhibition of human COLO205 cells incubated for 48 hrs by sulforhodamine B assay; details: COLO 205, 48 h; for CC50: read-out: LC50 (the source's name)
Summary of the method: (§3)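 NCI five-dose SRB assay (100, 10, 1.0, 0.1, 0.01 µM) with 48 h exposure in RPMI-1640 with 5% FBS and 2 mM L-glutamine. Cells fixed with TCA and stained with SRB, read at 515 nm. GI50 is the concentration where [(Ti−Tz)/(C−Tz)]×100 = 50.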

[4] = tested on: U-251; assay: Growth inhibition of human U251 cells incubated for 48 hrs by sulforhodamine B assay; details: U-251, 48 h; for CC50: read-out: LC50 (the source's name)
Summary of the method: (§4)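 NCI-60 panel cells grown in RPMI-1640 with 5% FBS and 2 mM L-glutamine, preincubated 24 h at 37 °C/5% CO2. Time-zero plates were TCA-fixed at compound addition. DMSO stocks were diluted in medium and tested at five final concentrations (100, 10, 1.0, 0.1, 0.01 µM) for 48 h. Cells were TCA-fixed, stained with SRB and read at 515 nm. GI50 = 50% lower net protein increase versus control.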

[5] = tested on: A549; assay: Growth inhibition of human A549/ATCC cells incubated for 48 hrs by sulforhodamine B assay; details: A549, 48 h; summary of the method: as §2
[6] = tested on: UACC-62; assay: Growth inhibition of human UACC62 cells incubated for 48 hrs by sulforhodamine B assay; details: UACC-62, 48 h; for CC50: read-out: LC50 (the source's name); summary of the method: as §2
[7] = tested on: NCI-H23; assay: Growth inhibition of human NCI-H23 cells incubated for 48 hrs by sulforhodamine B assay; details: NCI-H23, 48 h; for CC50: read-out: LC50 (the source's name); summary of the method: as §1
[8] = tested on: NCI-H460; assay: Growth inhibition of human NCI-H460 cells incubated for 48 hrs by sulforhodamine B assay; details: NCI-H460, 48 h; for CC50: read-out: LC50 (the source's name); summary of the method: as §1
[9] = tested on: SNB-75; assay: Growth inhibition of human SNB75 cells incubated for 48 hrs by sulforhodamine B assay; details: SNB-75, 48 h; for CC50: read-out: LC50 (the source's name); summary of the method: as §2
[10] = tested on: T47D; assay: Growth inhibition of human T47D cells incubated for 48 hrs by sulforhodamine B assay; details: for CC50: read-out: LC50 (the source's name); summary of the method: as §4
[11] = tested on: MDA-MB-468; assay: Growth inhibition of human MDA-MB-468 cells incubated for 48 hrs by sulforhodamine B assay; details: MDA-MB-468, 48 h; summary of the method: as §1
[12] = tested on: SN12C; assay: Growth inhibition of human SN12C cells incubated for 48 hrs by sulforhodamine B assay; summary of the method: as §4
[13] = tested on: MCF7; assay: Growth inhibition of human MCF7 cells incubated for 48 hrs by sulforhodamine B assay; details: MCF7, 48 h; for CC50: read-out: LC50 (the source's name); summary of the method: as §2
[14] = tested on: RXF 393; assay: Growth inhibition of human RXF393 cells incubated for 48 hrs by sulforhodamine B assay; details: RXF 393, 48 h; for CC50: read-out: LC50 (the source's name); summary of the method: as §1
[15] = tested on: SK-OV-3; assay: Growth inhibition of human SKOV3 cells incubated for 48 hrs by sulforhodamine B assay; details: SK-OV-3, 48 h; for CC50: read-out: LC50 (the source's name); summary of the method: as §2
[16] = tested on: A498; assay: Growth inhibition of human A498 cells incubated for 48 hrs by sulforhodamine B assay; details: A498, 48 h; for CC50: read-out: LC50 (the source's name); summary of the method: as §2
[17] = tested on: SF-268; assay: Growth inhibition of human SF268 cells incubated for 48 hrs by sulforhodamine B assay; details: SF-268, 48 h; summary of the method: as §1
[18] = tested on: MDA-MB-435; assay: Growth inhibition of human MDA-MB-435 cells incubated for 48 hrs by sulforhodamine B assay; details: MDA-MB-435, 48 h; summary of the method: as §1
[19] = tested on: NCI/ADR-RES; assay: Growth inhibition of human NCI/ADR-RES cells incubated for 48 hrs by sulforhodamine B assay; details: for CC50: read-out: LC50 (the source's name); summary of the method: as §2
[20] = tested on: HL-60(TB); assay: Growth inhibition of human HL-60(TB) cells incubated for 48 hrs by sulforhodamine B assay; details: HL-60, 48 h; for CC50: read-out: LC50 (the source's name); summary of the method: as §2
[21] = tested on: OVCAR-8; assay: Growth inhibition of human OVCAR8 cells incubated for 48 hrs by sulforhodamine B assay; details: OVCAR-8, 48 h; summary of the method: as §1
[22] = tested on: SR; assay: Growth inhibition of human SR cells incubated for 48 hrs by sulforhodamine B assay; details: for CC50: read-out: LC50 (the source's name); summary of the method: as §2
[23] = tested on: RPMI-8226; assay: Growth inhibition of human RPMI8226 cells incubated for 48 hrs by sulforhodamine B assay; details: RPMI-8226, 48 h; for CC50: read-out: LC50 (the source's name); summary of the method: as §2
[24] = tested on: OVCAR-3; assay: Growth inhibition of human OVCAR3 cells incubated for 48 hrs by sulforhodamine B assay; details: OVCAR-3, 48 h; for CC50: read-out: LC50 (the source's name); summary of the method: as §1
[25] = tested on: HT-29; assay: Growth inhibition of human HT-29 cells incubated for 48 hrs by sulforhodamine B assay; details: HT-29, 48 h; summary of the method: as §1
[26] = tested on: HCT-15; assay: Growth inhibition of human HCT15 cells incubated for 48 hrs by sulforhodamine B assay; details: HCT-15, 48 h; summary of the method: as §2
[27] = tested on: HCT-116; assay: Growth inhibition of human HCT116 cells incubated for 48 hrs by sulforhodamine B assay; details: HCT-116, 48 h; summary of the method: as §3
[28] = tested on: OVCAR-4; assay: Growth inhibition of human OVCAR4 cells incubated for 48 hrs by sulforhodamine B assay; details: OVCAR-4, 48 h; summary of the method: as §1
[29] = tested on: SW-620; assay: Growth inhibition of human SW620 cells incubated for 48 hrs by sulforhodamine B assay; details: SW-620, 48 h; for CC50: read-out: LC50 (the source's name); summary of the method: as §4
[30] = tested on: PC-3; assay: Growth inhibition of human PC3 cells incubated for 48 hrs by sulforhodamine B assay; details: PC-3, 48 h; for CC50: read-out: LC50 (the source's name); summary of the method: as §1
[31] = tested on: SNB-19; assay: Growth inhibition of human SNB19 cells incubated for 48 hrs by sulforhodamine B assay; details: SNB-19, 48 h; for CC50: read-out: LC50 (the source's name); summary of the method: as §4
[32] = read-out: LC50 (the source's name)

COc1ccc(C(=O)/C=C/c2cccc(Nc3ccnc4cc(Cl)ccc34)c2)cc1
GI50 [1]: 2450 nM
CC50 [1, 32]: > 100000 nM
GI50 [2]: 2880 nM
CC50 [2]: > 100000 nM
GI50 [3]: 3850 nM
CC50 [3]: > 100000 nM
GI50 [4]: 1730 nM
CC50 [4]: 23700 nM
GI50 [5]: 2780 nM
LC50 (concentration giving 50% net cell kill) [5]: > 100000 nM
GI50 [6]: 1190 nM
CC50 [6]: > 100000 nM
GI50 [7]: 1490 nM
CC50 [7]: > 100000 nM
GI50 [8]: 2230 nM
CC50 [8]: > 100000 nM
GI50 [9]: 1510 nM
CC50 [9]: > 100000 nM
GI50 [10]: 660 nM
CC50 [10]: > 100000 nM
GI50 [11]: 580 nM
CC50 [11, 32]: > 100000 nM
GI50 [12]: 1300 nM
CC50 [12, 32]: > 100000 nM
GI50 [13]: 1820 nM
CC50 [13]: > 100000 nM
GI50 [14]: 1820 nM
CC50 [14]: > 100000 nM
GI50 [15]: 2220 nM
CC50 [15]: > 100000 nM
GI50 [16]: 3000 nM
CC50 [16]: > 100000 nM
GI50 [17]: 2470 nM
CC50 [17, 32]: > 100000 nM
GI50 [18]: 2130 nM
CC50 [18, 32]: > 100000 nM
GI50 [19]: 1160 nM
CC50 [19]: > 100000 nM
GI50 [20]: 2980 nM
CC50 [20]: > 100000 nM
GI50 [21]: 2260 nM
LC50 (concentration causing 50% net cell kill) [21]: > 100000 nM
GI50 [22]: 490 nM
CC50 [22]: > 100000 nM
GI50 [23]: 570 nM
CC50 [23]: > 100000 nM
GI50 [24]: 1690 nM
CC50 [24]: > 100000 nM
GI50 [25]: 1640 nM
LC50 [25]: > 100000 nM
GI50 [26]: 2040 nM
CC50 [26, 32]: > 100000 nM
GI50 [27]: 840 nM
LC50 (concentration killing 50% of cells) [27]: > 100000 nM
GI50 [28]: 1000 nM
GI50 [29]: 1980 nM
CC50 [29]: > 100000 nM
GI50 [30]: 2510 nM
CC50 [30]: > 100000 nM
GI50 [31]: 2260 nM
CC50 [31]: > 100000 nM

COc1cc(C(=O)/C=C/c2cccc(Nc3ccnc4cc(Cl)ccc34)c2)cc(OC)c1OC
GI50 [1]: 440 nM
GI50 [2]: 360 nM
CC50 [2]: > 100000 nM
GI50 [3]: 1340 nM
CC50 [3]: > 100000 nM
GI50 [4]: 910 nM
CC50 [4]: 5190 nM
GI50 [5]: 1480 nM
LC50 (concentration giving 50% net cell kill) [5]: 11500 nM
GI50 [6]: 1030 nM
CC50 [6]: 5400 nM
GI50 [7]: 1670 nM
CC50 [7]: 8100 nM
GI50 [8]: 1910 nM
CC50 [8]: > 100000 nM
GI50 [9]: 1310 nM
CC50 [9]: > 100000 nM
GI50 [10]: 1220 nM
CC50 [10]: 8260 nM
GI50 [11]: 1130 nM
GI50 [12]: 1160 nM
GI50 [13]: 610 nM
CC50 [13]: 5240 nM
GI50 [14]: 1080 nM
CC50 [14]: 5670 nM
GI50 [15]: 1940 nM
CC50 [15]: 2610 nM
GI50 [16]: 1540 nM
CC50 [16]: > 100000 nM
GI50 [17]: 1240 nM
GI50 [18]: 470 nM
GI50 [19]: 410 nM
CC50 [19]: > 100000 nM
GI50 [20]: 1820 nM
CC50 [20]: > 100000 nM
GI50 [21]: 520 nM
LC50 (concentration causing 50% net cell kill) [21]: 7070 nM
GI50 [22]: 320 nM
CC50 [22]: > 100000 nM
GI50 [23]: 310 nM
CC50 [23]: > 100000 nM
GI50 [24]: 390 nM
CC50 [24]: 3850 nM
GI50 [25]: 320 nM
LC50 [25]: 5510 nM
GI50 [26]: 520 nM
GI50 [27]: 350 nM
LC50 (concentration killing 50% of cells) [27]: 3980 nM
GI50 [28]: 1260 nM
CC50 [28, 32]: 5260 nM
GI50 [29]: 450 nM
CC50 [29]: > 100000 nM
GI50 [30]: 1480 nM
CC50 [30]: > 100000 nM
GI50 [31]: 1180 nM
CC50 [31]: 5080 nM
